# Shown are actives, neighbours in structure and some others; about 4% of the full set was active somewhere.
# TAAR1 antag – human TAAR1 antagonism. Q96RJ0. CHO RD-HGA16 TAAR1, Fluo-8 calcium fluorescence, antagonist. inhibition, % at 3 µM. 1.5% of 360,000 active. AID 624466;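 active = inhibition above a per-plate cutoff, the mean inhibition of test compounds on that plate plus 3 SD, cut at about 49% in these data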
# Target sequence (Q96RJ0 whole entry, looked up): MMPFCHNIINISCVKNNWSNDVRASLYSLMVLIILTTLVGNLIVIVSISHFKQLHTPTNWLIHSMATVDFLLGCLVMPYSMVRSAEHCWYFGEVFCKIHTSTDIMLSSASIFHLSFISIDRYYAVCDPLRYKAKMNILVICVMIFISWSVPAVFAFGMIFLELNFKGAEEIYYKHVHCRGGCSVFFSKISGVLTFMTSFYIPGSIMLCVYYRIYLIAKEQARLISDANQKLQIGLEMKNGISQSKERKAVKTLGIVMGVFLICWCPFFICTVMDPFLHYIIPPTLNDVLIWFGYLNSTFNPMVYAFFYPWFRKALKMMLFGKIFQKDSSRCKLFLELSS
#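 Test system – hTAAR1-expressing CHO RD-HGA16 cells, Gα16-coupled · Also added – β-PEA at EC80 concentration, post-compound challenge · Compound – 3 µM, single point · Incubation – dye loading 75 min at 37 °C, then 30 min room temperature · Measured by – Fluo-8 intracellular calcium dye fluorescence, real-time kinetic reads · Benchmarks – vehicle and agonist controls · Replicates – singlicate, one well per test compound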
# TAAR1 agonist – agonists of human TAAR1; Q96RJ0; CHO RD-HGA16 TAAR1, Fluo-8 calcium fluorescence; vehicle wells 0%, saturating PEA agonist 100%; activation, % at 3 µM; 0.99% of 360,000 active; AID 624467;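 active = activation above the mean activation of all test compounds in the run plus 3 SD, cut at about 38% in these data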
#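 Assay system – CHO-derived RD-HGA16 cells with stable Gα16 and human TAAR1 · Compound dosing – one-point dosing at 3 µM (nominal) · Incubation – 17-24 h seeding, 75 min 37 °C dye, 30 min RT · Measured by – kinetic Fluo-8 calcium fluorescence · Control set – DMSO vehicle as 0%, PEA at EC100 as 100% · Repeats – single well for each compound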
# CHO parental Ca – signal in parental CHO cells, OX1R antagonist counter-screen | inhibition, % at 5.6 µM | 0.63% of 330,000 active | AID 463079 | parental CHO-K1, ATP-induced calcium, Fluo-8 fluorescence;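 active = inhibition above that plate's mean sample inhibition plus 3 SD, cut at about 26% in these data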
#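 Assay system: parental CHO cells; Read-out basis: percent inhibition of ATP-evoked calcium rise, normalized to controls; Benchmarks: ATP and no-ATP DMSO wells; Compound dosing: single nominal dose of 5.6 µM per compound; Signal: Fluo-8 calcium dye fluorescence; Also added: ATP as calcium-mobilizing challenge; Repeats: singlicate.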
# OX1R antag-1 – blocks the human orexin 1 receptor; AID 434989; inhibition, % at 5 µM; 0.43% of 330,000 active; CHO/OX1R cells, Fluo-8 calcium fluorescence, orexin A; O43613;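 active = inhibition above its plate's threshold, mean inhibition of all tested compounds on the plate plus 3 SD, cut at about 37% in these data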
# OX1R antag-2 – blocks the human orexin 1 receptor. O43613. OX1R-expressing cells, FRET antagonist read-out. inhibition, % at 6.6 µM. 1.8% of 330,000 active. AID 485270; in the data active = inhibition mostly above about 38%, no sharp cut-off; inactive = mostly below about 40%
# TAAR1 ag confirm – confirmation of human TAAR1 agonists; shares compounds with TAAR1 agonist; CHO RD-HGA16 TAAR1, Fluo-8 calcium fluorescence; scaled: DMSO 0%, maximal phenethylamine 100%; activation, % at 3 µM; 82% of 2,400 active; AID 651783;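 active = activation above a cutoff set at the run's mean compound activation plus 3 SD, cut at about 39% in these data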
# Ga16 nonsel ag – nonselective agonist in parental cells, TAAR1 agonist counter-screen. shares compounds with TAAR1 agonist. CHO-Ga16 parental, Fluo-8 calcium fluorescence; normalized to maximal ATP response, DMSO zero. activation, % at 3 µM. 50% of 2,400 active. AID 651787;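 active = activation above the run cutoff, the mean activation over all tested wells plus 3 SD, cut at about 12% in these data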
# TAAR1 desensitize – TAAR1 response desensitization, agonist counter-screen; shares compounds with TAAR1 agonist; inhibition, % at 3 µM; 46% of 2,400 active; CHO RD-HGA16 hTAAR1, Fluo-8 calcium, beta-PEA response inhibition;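 active = inhibition above the run cutoff, the mean inhibition of all test compounds plus 3 SD, cut at about 49% in these data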;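 note: beta-PEA stimulus applied at its EC80; loss of beta-PEA calcium signal after compound pretreatment read as receptor desensitization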
# Ga16 antag count – nonselective Ga16 antagonism, counter-screen. CHO-Ga16 ATP-induced calcium, Fluo-8 fluorescence. inhibition, % at 3 µM. shares compounds with TAAR1 agonist. 39% of 2,400 active;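 active = inhibition above the plate's mean compound inhibition plus 3 SD, computed per plate, cut at about 22% in these data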
# Numbers stand for hits; - = inactive; . = no result given.
SMILES,TAAR1 antag,TAAR1 agonist,CHO parental Ca,OX1R antag-1,OX1R antag-2,TAAR1 ag confirm,Ga16 nonsel ag,TAAR1 desensitize,Ga16 antag count
CCOC(=O)c1cnc2c([N+](=O)[O-])cnn2c1C,-,-,-,-,-,.,.,.,.
COc1ccc(-n2nc3c(c2NC(=O)c2ccc(S(=O)(=O)N4CCOCC4)cc2)CS(=O)C3)cc1 (stereo not given),-,-,-,-,-,.,.,.,.
Cc1nnc(NC(=O)c2sc3nc(-c4cccs4)cc(C(F)(F)F)c3c2N)s1,89,78,42,85,-,62,77,80,80
CC(C)[C@H](NC(=O)C1CCCC1)C(=O)N1CCC[C@H]1C(=O)NCCc1ccccc1Cl,75.0,86.9,.,.,.,85.4,-,86.8,-
OCCNc1nc(Nc2ccccc2)nc2ccccc12,92.1,96.6,-,-,-,88.8,-,97.9,-
Cc1ccc(Oc2ccc(Oc3ccc(C)cc3)nn2)cc1,68,66,27,-,-,-,17,-,-
COc1ccc(C)cc1S(=O)(=O)NCC(c1ccco1)N1CCc2ccccc2C1 (stereo not given),-,42.0,-,-,-,62.2,-,-,-
Cc1cc(Cl)ccc1C(=O)C1CCCN(C(=O)c2snnc2C)C1 (stereo not given),-,-,-,-,-,.,.,.,.
CCOC(CNc1c([N+](=O)[O-])c(=O)n(C)c(=O)n1C)OCC,-,-,-,-,-,.,.,.,.
CC1CCN(C(=O)c2ccc3c(c2NCCO)C(=O)c2ccccc2C3=O)CC1,-,48,-,-,-,-,-,-,25
CN(C(=O)c1cccc(NC(=O)Cc2ccc(NC(=O)C3CCCN(C(=O)c4ccccc4)C3)cc2)c1)C1CCCCC1 (stereo not given),-,-,.,.,.,.,.,.,.
COC(=O)c1ccc2c(c1)C(C)(C)C(/C=C/c1ccc(OC)c(OC)c1OC)=[N+]2C,-,-,-,-,-,.,.,.,.
COc1ccccc1C(=O)NCC(=O)OCC(=O)N1CC(C)OC(C)C1 (stereo not given),-,-,.,.,.,.,.,.,.
COc1ccc(OC)c(S(=O)(=O)NCC(c2ccco2)N2CCc3ccccc3C2)c1 (stereo not given),-,-,-,-,-,.,.,.,.
Cc1c(Cl)ccc2c1NC(=O)[C@]21N[C@@H](Cc2ccccc2)[C@H]2C(=O)N(c3ccc(F)cc3)C(=O)[C@H]21,-,92,-,-,-,103,42,75,38
CC1(c2ccc(OC(F)F)cc2)NC(=O)N(CC(=O)c2ccc3c(c2)OCO3)C1=O (stereo not given),96,136,-,-,-,118,81,102,49
CC(NCc1ccc(OCc2ccc(Cl)cc2)cc1)C(O)c1ccccc1 (stereo not given),-,52.4,-,-,-,38.9,26.9,48.6,39.9
COC(=O)C1=C(C)N(Cc2cccc(C(F)(F)F)c2)C(=NCc2ccc3c(c2)OCO3)NC1c1cccc(F)c1 (stereo not given),58,65,.,.,.,58,20,68,43
O=C(N/N=C/c1ccc2c(c1)OCO2)C(O)c1ccccc1 (stereo not given),-,-,-,-,-,.,.,.,.
COc1ccc(-c2sc3ccccc3c2C#CCCO)cc1,-,-,-,-,-,.,.,.,.
O=C(NC1CCCCC1)c1cccc2c1C(=O)c1ccc(N3CCC(Cc4ccccc4)CC3)cc1S2(=O)=O,61,52,-,-,-,-,29,-,38
CN1CCN(c2nc(-c3ccccc3)c3cc(Cl)ccc3n2)CC1,-,-,-,-,-,.,.,.,.
Fc1ccc(Nc2nc(N/N=C/c3ccco3)nc(N3CCCCC3)n2)cc1,-,-,-,-,-,.,.,.,.
O=C(CSc1nccc(=O)[nH]1)NCc1ccc(Cl)cc1,-,-,-,-,-,.,.,.,.
O=C(NNC(=S)NC(=O)c1cccc([N+](=O)[O-])c1)c1ccc(Br)cc1,-,99,-,-,-,107,81,77,44
SMILES,TAAR1 antag,TAAR1 agonist,CHO parental Ca,OX1R antag-1,OX1R antag-2,TAAR1 ag confirm,Ga16 nonsel ag,TAAR1 desensitize,Ga16 antag count
CN(C)CCCN(C(=O)c1ccc(S(=O)(=O)N2CCCCCC2)cc1)c1nc2ccc(F)cc2s1,-,66.9,-,-,-,67.6,30.2,-,-
CCn1nnc(-c2ccccc2NS(=O)(=O)c2ccc(S(=O)(=O)N3CCCCCC3)cc2)n1,-,-,-,-,-,.,.,.,.
NS(=O)(=O)c1ccc(NC(=O)Nc2ccc(C(F)(F)F)cc2)cc1,-,-,-,-,-,.,.,.,.
COc1cc(/C=C(\C#N)c2nc3ccc(C)cc3[nH]2)c([N+](=O)[O-])cc1OC,-,47,-,-,-,-,30,-,-
NC(c1ccccc1)c1cccs1 (stereo not given),-,-,.,.,.,.,.,.,.
CS(=O)(=O)N1CCN(Cc2cc(=O)n3ccsc3n2)CC1,-,-,-,-,-,.,.,.,.
C1CCC(C(CC2CCCCN2)C2CCCCC2)CC1 (stereo not given),-,40,-,-,-,58,35,-,21
CCOc1ccc2noc3c2c1C(=O)c1ccccc1-3,-,69,-,-,-,-,36,-,40
O=C(CCN1CCc2ccccc2CC1)c1ccc2c(c1)OCCO2,84.8,92.2,-,-,-,115.3,-,97.4,-
O=C(Nc1nnc([C@@H]2C[C@H](O)[C@@H](CO)O2)s1)NC1CCCCC1,-,-,.,.,.,.,.,.,.
O=C1c2cccc3c(N4CCCCC4)ccc(c23)C(=O)N1c1ccccc1O,65,130,52,54,-,-,33,-,50
COc1ccc(C(=O)Cn2c(Cl)nc3c2c(=O)n(C)c(=O)n3C)cc1,-,-,-,-,-,.,.,.,.
CCCOc1c(OC)cccc1C1CC(=O)Nc2cc3c(cc21)OCO3 (stereo not given),-,-,-,-,-,.,.,.,.
CC(=O)OCCNc1cc(SCc2ccco2)c2nonc2c1[N+](=O)[O-],.,.,-,-,-,.,.,.,.
COc1ccccc1Nc1nc(N)nc(CN2CCc3ccccc3C2)n1,-,43.5,-,-,-,54.4,-,-,-
C[C@H](CO)N1C[C@H](C)[C@@H](CN(C)C(=O)c2ccc(N3CCN(C)CC3)cc2)OCc2cn(nn2)CCCC1=O,-,-,.,.,.,.,.,.,.
CN(CC(=O)Nc1cccc(F)c1)C(=O)c1ccc(NC2CC2)c([N+](=O)[O-])c1,-,-,-,-,-,.,.,.,.

# High-throughput results: PubChem, The Scripps Research Institute Molecular Screening Center
